Here are results for one substance from publication PMC10993231 (RSC Advances, 2024).

The nature of the data set: Stability of radiolabeled peptide in human plasma. The data set is classed as in vitro ADME. Particulars: 37 °C, TLC read-out. The method in brief: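 The peptide was dissolved in DMSO and diluted with water, then iodinated with 131I (3 mCi) and chloramine-T in 0.05 mol L−1 PBS, pH 7.4. The mixture was vortexed 2 min at room temperature and the reaction stopped with sodium metabisulfite. The 131I-peptide was incubated with human plasma at 37 °C for up to 72 h to gauge proteolytic degradation.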

On to ^131I-cWIWLYA (head to tail), for which the “Radioactivity remaining after incubation in human plasma” value (5 h incubation) is reported as above 90% and the “Radioactivity remaining after incubation in human plasma” value (72 hours incubation) is given as 57.5%.
